In ChEMBL document CHEMBL4038350 (J Med Chem, 2017):
Non-standard residues stand in square brackets, D forms with d. Residues, ends and D or L forms follow the SMILES beside them.

Columns and labels:
Format in all cases: functional, cell-based
Melanocortin receptor 3 [1] = biological target: T1, Melanocortin receptor 3 (Mus musculus, UniProt P33033); assay: Antagonist activity at mouse melanocortin receptor 3 expressed in HEK293 cells assessed as inhibition of NDP-MSH-induced cAMP accumulation after 2 hrs by AlphaScreen assay; settings: read-out: pA2 (converted)
[2] = biological target: Melanocyte-stimulating hormone receptor (Mus musculus, UniProt Q01727); assay: Agonist activity at mouse melanocortin receptor 1 expressed in HEK293 cells assessed as increase in cAMP accumulation after 2 hrs by AlphaScreen assay
Procedure, shortened: (§1)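 Donor beads and biotin-cAMP in lysis buffer followed for 2 h. The AlphaScreen signal was read. EC50 came from nonlinear least-squares fits, duplicates, at least three independent experiments.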

Melanocortin receptor 3 [3] = biological target: T1, Melanocortin receptor 3; assay: Agonist activity at mouse melanocortin receptor 3 expressed in HEK293 cells assessed as increase in cAMP accumulation after 2 hrs by AlphaScreen assay
Melanocortin receptor 4 [4] = biological target: T2, Melanocortin receptor 4 (Mus musculus, UniProt P56450); assay: Agonist activity at mouse melanocortin receptor 4 expressed in HEK293 cells assessed as increase in cAMP accumulation after 2 hrs by AlphaScreen assay
Melanocortin receptor 4 [5] = biological target: T2, Melanocortin receptor 4; assay: Antagonist activity at mouse melanocortin receptor 4 expressed in HEK293 cells assessed as inhibition of NDP-MSH-induced cAMP accumulation after 2 hrs by AlphaScreen assay; settings: read-out: pA2 (converted)
[6] = biological target: Melanocortin receptor 5 (Mus musculus) (UniProt P41149); assay: Inverse agonist activity at mouse melanocortin receptor 5 expressed in HEK293 cells assessed as decrease in cAMP accumulation at 250 nM after 2 hrs by AlphaScreen assay relative to control; design: scale not given: the % may be the effect or the level left
Procedure, shortened: (§2)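 In mouse MC5R-HEK293 cells, cAMP was measured by AlphaScreen after 2 h peptide exposure (10−4 to 10−13 M) at room temperature. Each replicate was normalized to its signal at 10−10 M. For sigmoidal curves, percent inverse agonism was the change from basal to the high-concentration plateau. Apparent potency was taken as the curve inflection point. Three independent experiments were run.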

[7] = biological target: Melanocortin receptor 5 (Mus musculus) (UniProt P41149); assay: Inverse agonist activity at mouse melanocortin receptor 5 expressed in HEK293 cells assessed as decrease in cAMP accumulation at 140 nM after 2 hrs by AlphaScreen assay relative to control; design: scale not given: the % may be the effect or the level left; procedure, shortened: as §2
[8] = biological target: Melanocyte-stimulating hormone receptor (Mus musculus) (UniProt Q01727); assay: Agonist activity at mouse melanocortin receptor 1 expressed in HEK293 cells assessed as increase in cAMP accumulation at 100 uM after 2 hrs by AlphaScreen assay relative to control
Procedure, shortened: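 Cyclic peptides were dissolved in DMSO. Receptor-expressing HEK293 cells in IBMX-containing stimulation buffer (pH 7.4) were stimulated for 2 h at room temperature. cAMP was then detected by competitive AlphaScreen after a 2 h lysis/bead step. […] Values come from at least three independent experiments.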

[9] = biological target: Melanocortin receptor 5 (Mus musculus) (UniProt P41149); assay: Inverse agonist activity at mouse melanocortin receptor 5 expressed in HEK293 cells assessed as decrease in cAMP accumulation at 130 nM after 2 hrs by AlphaScreen assay relative to control; design: scale not given: the % may be the effect or the level left; procedure, shortened: as §2
[10] = biological target: Melanocortin receptor 5 (Mus musculus) (UniProt P41149); assay: Inverse agonist activity at mouse melanocortin receptor 5 expressed in HEK293 cells assessed as decrease in cAMP accumulation at 160 nM after 2 hrs by AlphaScreen assay relative to control; design: scale not given: the % may be the effect or the level left; procedure, shortened: as §2
[11] = biological target: Melanocortin receptor 5 (Mus musculus) (UniProt P41149); assay: Inverse agonist activity at mouse melanocortin receptor 5 expressed in HEK293 cells assessed as decrease in cAMP accumulation at 60 nM after 2 hrs by AlphaScreen assay relative to control; design: scale not given: the % may be the effect or the level left; procedure, shortened: as §2
[12] = biological target: Melanocortin receptor 5 (Mus musculus) (UniProt P41149); assay: Inverse agonist activity at mouse melanocortin receptor 5 expressed in HEK293 cells assessed as decrease in cAMP accumulation at 50 nM after 2 hrs by AlphaScreen assay relative to control; design: scale not given: the % may be the effect or the level left; procedure, shortened: as §2
Melanocortin receptor 5 = Melanocortin receptor 5 (Mus musculus, UniProt P41149); assay: Agonist activity at mouse melanocortin receptor 5 expressed in HEK293 cells assessed as increase in cAMP accumulation after 2 hrs by AlphaScreen assay; procedure, shortened: as §1
[13] = biological target: Melanocyte-stimulating hormone receptor (Mus musculus) (UniProt Q01727); assay: Partial agonist activity at mouse melanocortin receptor 1 expressed in HEK293 cells assessed as increase in cAMP accumulation after 2 hrs by AlphaScreen assay relative to NDP
Procedure, shortened: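 Mouse MC1R stably expressed in HEK293 cells, stimulated for 2 hr at room temperature in the dark. Peptide at 10−4 to 10−13 M in HBSS/HEPES buffer with 0.5 mM IBMX and 0.1% BSA, pH 7.4; forskolin 10−4 M. AlphaScreen cAMP detection after lysis and a further 2 hr. Signal normalized to maximal NDP-MSH response.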

Sequence of Melanocortin receptor 5 (Mus musculus) (P41149 whole entry): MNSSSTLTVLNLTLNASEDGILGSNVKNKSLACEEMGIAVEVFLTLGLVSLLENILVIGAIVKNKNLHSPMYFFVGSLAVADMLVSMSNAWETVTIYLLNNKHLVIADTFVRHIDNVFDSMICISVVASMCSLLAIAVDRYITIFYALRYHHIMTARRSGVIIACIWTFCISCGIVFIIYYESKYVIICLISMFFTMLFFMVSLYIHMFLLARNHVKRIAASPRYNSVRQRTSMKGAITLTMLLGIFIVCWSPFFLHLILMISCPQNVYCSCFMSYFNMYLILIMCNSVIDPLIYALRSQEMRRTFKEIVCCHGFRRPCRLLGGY
T1 sequence (P33033 whole entry): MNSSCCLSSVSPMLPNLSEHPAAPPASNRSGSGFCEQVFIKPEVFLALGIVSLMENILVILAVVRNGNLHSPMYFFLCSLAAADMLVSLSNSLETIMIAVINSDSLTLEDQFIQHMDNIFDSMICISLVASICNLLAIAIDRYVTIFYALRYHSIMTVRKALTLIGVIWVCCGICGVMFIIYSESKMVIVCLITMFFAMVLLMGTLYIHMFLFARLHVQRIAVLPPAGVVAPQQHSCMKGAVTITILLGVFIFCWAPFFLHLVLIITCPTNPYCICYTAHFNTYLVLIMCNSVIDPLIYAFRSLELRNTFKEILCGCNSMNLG
Sequence of Melanocyte-stimulating hormone receptor (Q01727 whole entry): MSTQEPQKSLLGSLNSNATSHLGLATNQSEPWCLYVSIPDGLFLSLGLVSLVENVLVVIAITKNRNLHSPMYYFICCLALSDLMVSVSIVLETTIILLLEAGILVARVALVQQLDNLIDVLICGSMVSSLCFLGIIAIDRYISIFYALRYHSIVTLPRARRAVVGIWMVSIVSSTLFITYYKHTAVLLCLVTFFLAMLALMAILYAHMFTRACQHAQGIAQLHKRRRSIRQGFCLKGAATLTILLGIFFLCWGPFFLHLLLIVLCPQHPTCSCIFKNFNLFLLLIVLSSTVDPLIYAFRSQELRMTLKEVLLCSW
Sequence of Melanocyte-stimulating hormone receptor (Mus musculus) (Q01727 whole entry, looked up): as the sequence (Q01727 whole entry) above
T2 sequence (P56450 whole entry): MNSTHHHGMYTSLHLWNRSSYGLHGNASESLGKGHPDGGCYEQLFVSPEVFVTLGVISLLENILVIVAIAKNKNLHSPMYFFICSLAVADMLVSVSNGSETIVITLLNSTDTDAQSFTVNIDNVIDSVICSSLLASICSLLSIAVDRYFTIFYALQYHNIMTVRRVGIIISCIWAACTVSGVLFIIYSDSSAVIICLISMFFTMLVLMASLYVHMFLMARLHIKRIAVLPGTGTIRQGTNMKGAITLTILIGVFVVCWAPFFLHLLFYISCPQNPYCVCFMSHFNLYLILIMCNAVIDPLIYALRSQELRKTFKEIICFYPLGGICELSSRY
Sequence of Melanocortin receptor 5 (P41149 whole entry): as the sequence (P41149 whole entry) above

Row | SMILES | Kb (Melanocortin receptor 3 [1]) | EC50 [2] | EC50 (Melanocortin receptor 3 [3]) | EC50 (Melanocortin receptor 4 [4]) | Kb (Melanocortin receptor 4 [5]) | other results
1 | C[C@@H]1NC(=O)[C@H](C)NC(=O)[C@H](Cc2ccccc2)NC(=O)[C@H](Cc2ccccc2)NC(=O)[C@H](CCCNC(=N)N)NC(=O)[C@@H]2CCCN2C(=O)[C@H]2CCCN2C(=O)[C@H](Cc2ccccc2)NC1=O | > 3.16 µM | > 100 µM | > 100 µM | > 100 µM | 0.0479 µM | Activity [6]: 20%
2 | C[C@@H]1NC(=O)[C@H](CO)NC(=O)[C@H](Cc2ccccc2)NC(=O)[C@H](Cc2ccccc2)NC(=O)[C@H](CCCNC(=N)N)NC(=O)[C@@H]2CCCN2C(=O)[C@H]2CCCN2C(=O)[C@H](Cc2ccccc2)NC1=O | 1.26 µM | > 100 µM | > 100 µM | > 100 µM | 0.02 µM | Activity [7]: 25%
3 | C[C@@H]1NC(=O)[C@H](CC(N)=O)NC(=O)[C@H](Cc2ccccc2)NC(=O)[C@H](Cc2ccccc2)NC(=O)[C@H](CCCNC(=N)N)NC(=O)[C@@H]2CCCN2C(=O)[C@H]2CCCN2C(=O)[C@H](Cc2ccccc2)NC1=O |  |  |  |  |  | Activity [8]: 25%; Activity [9]: 10%
4 | CCC1NC(=O)[C@H](Cc2ccccc2)NC(=O)[C@H](Cc2ccccc2)NC(=O)[C@H](CCCNC(=N)N)NC(=O)[C@@H]2CCCN2C(=O)[C@H]2CCCN2C(=O)[C@H](Cc2ccccc2)NC(=O)[C@H](C)NC1=O (some centres undefined) | > 3.16 µM |  | > 100 µM |  |  | Activity [10]: 20%
5 | C[C@@H]1NC(=O)[C@H](CN)NC(=O)[C@H](Cc2ccccc2)NC(=O)[C@H](Cc2ccccc2)NC(=O)[C@H](CCCNC(=N)N)NC(=O)[C@@H]2CCCN2C(=O)[C@H]2CCCN2C(=O)[C@H](Cc2ccccc2)NC1=O | 0.302 µM |  | > 100 µM |  |  | Activity [8]: 30%; Activity [11]: 15%
6 | C[C@@H]1NC(=O)[C@H]([C@@H](C)O)NC(=O)[C@H](Cc2ccccc2)NC(=O)[C@H](Cc2ccccc2)NC(=O)[C@H](CCCNC(=N)N)NC(=O)[C@@H]2CCCN2C(=O)[C@H]2CCCN2C(=O)[C@H](Cc2ccccc2)NC1=O (cyclo(RFFTAF[dP]P)) | 0.398 µM | > 100 µM | > 100 µM | > 100 µM | 0.0174 µM | Activity [12]: 20%
7 | N=C(N)NCCC[C@@H]1NC(=O)[C@@H]2CCCN2C(=O)[C@H]2CCCN2C(=O)[C@H](Cc2ccccc2)NC(=O)[C@H](Cc2c[nH]cn2)NC(=O)[C@H](CC(N)=O)NC(=O)[C@H](Cc2ccccc2)NC(=O)[C@H](Cc2ccccc2)NC1=O (cyclo(RFFNHF[dP]P)) | > 3.16 µM | 2.6 µM | > 100 µM | > 100 µM | 0.851 µM | EC50 (Melanocortin receptor 5): > 100 µM; Activity [13]: 40%
